Reference: ChEMBL document CHEMBL1275350, “First in class, potent, and orally bioavailable NADPH oxidase isoform 4 (Nox4) inhibitors for the treatment of idiopathic pulmonary fibrosis” (J Med Chem, 2010)
One block for each compound: values may come before it.

How the values were obtained:
NADPH oxidase 4 = target: T1, NADPH oxidase 4 (Homo sapiens, UniProt Q9NPH5); assay: Inhibition of human NOX4 overexpressed in T-REx-293 cell membrane assessed as ROS production by cell free assay in presence of NADPH; details: in the assay text read “T-REx-293 cell membrane” for “human PMN cell membrane”
T1 sequence (Q9NPH5 whole entry): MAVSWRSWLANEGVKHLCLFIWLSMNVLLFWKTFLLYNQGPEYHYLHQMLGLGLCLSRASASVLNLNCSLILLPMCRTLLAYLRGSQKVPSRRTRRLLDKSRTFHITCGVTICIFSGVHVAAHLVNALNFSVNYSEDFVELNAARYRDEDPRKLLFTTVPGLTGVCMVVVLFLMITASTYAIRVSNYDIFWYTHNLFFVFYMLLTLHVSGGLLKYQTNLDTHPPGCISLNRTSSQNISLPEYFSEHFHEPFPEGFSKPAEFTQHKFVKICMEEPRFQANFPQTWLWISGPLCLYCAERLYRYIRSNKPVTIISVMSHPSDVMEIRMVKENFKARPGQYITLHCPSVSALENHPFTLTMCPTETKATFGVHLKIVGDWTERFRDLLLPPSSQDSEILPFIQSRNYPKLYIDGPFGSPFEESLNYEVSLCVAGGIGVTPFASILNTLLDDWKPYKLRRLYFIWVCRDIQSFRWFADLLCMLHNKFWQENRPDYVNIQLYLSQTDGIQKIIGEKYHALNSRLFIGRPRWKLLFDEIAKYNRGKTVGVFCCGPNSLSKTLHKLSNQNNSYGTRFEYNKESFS
How it was run: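 hNOX4 T-REx-293 cells induced with tetracycline (1 μg/mL, 24 h), sonicated in sucrose/NaCl/EGTA PBS buffer pH 7.4, membranes taken from a sucrose gradient. NADPH-triggered ROS measured by Amplex Red/HRP in PBS, with compound at 1 nM–100 μM, 20 min at 37 °C. Ki by Cheng-Prusoff from ≥3 triplicate experiments.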

[1] = Intrinsic clearance in Sprague-Dawley rat liver microsomes assessed per mg of protein at 0.5 uM; format: ADME, Microsome
How it was run: (§1)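 Phase I stability assay in pooled liver microsomes (human: male and female; rat: male Sprague-Dawley). Microsomes at 0.5 mg/mL final in 0.1 M phosphate pH 7.4. Compound 0.5 μM final, 0.25% DMSO. Preincubated at 37 °C, reaction started with 1 mM NADPH. Sampled at 0, 5, 15, 30 and 45 min, with a 45 min minus-NADPH control. Methanol quench with internal standard, LC/MS-MS, intrinsic clearance calculated.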

[2] = Intrinsic clearance in human liver microsomes assessed as per mg of protein at 0.5 uM; format: ADME, Microsome; how it was run: as §1
[3] = Half life in Sprague-Dawley rat at 5 mg/kg, iv; format: ADME, organism-based; design: dose 5 mg/kg, route intravenous; details: in vivo
How it was run: (§2)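 Parallel design with six male rats: three given 5 mg/kg iv in EDPW (10% EtOH, 10% DMA, 30% PG, 50% water), three given 10 mg/kg orally in aqueous 0.5% CMC with 0.25% Tween 20. Carotid cannula blood sampled up to 24 h. Plasma levels by LC/MS/MS (LLOQ 1.00 ng/mL). Noncompartmental analysis.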

[4] = AUC (infinity) in Sprague-Dawley rat at 5 mg/kg, iv; format: ADME, organism-based; design: time infinity, dose 5 mg/kg, route intravenous; details: plasma; how it was run: as §2
[5] = Clearance in Sprague-Dawley rat at 10 mg/kg, po; format: ADME, organism-based; design: dose 10 mg/kg, route oral; details: in vivo; how it was run: as §2
[6] = Volume of distribution at steady state in Sprague-Dawley rat at 5 mg/kg, iv; format: ADME, organism-based; design: dose 5 mg/kg, route intravenous; details: in vivo, read-out: Vdss
How it was run: (§3)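 Parallel design in male rats, three per group. Group 1: 5 mg/kg iv in EDPW (10% EtOH, 10% DMA, 30% PG, 50% water). Group 2: 10 mg/kg oral in aqueous 0.5% CMC with 0.25% Tween 20. Carotid cannula blood drawn up to 24 h. Plasma measured by LC/MS/MS (LLOQ 1.00 ng/mL), noncompartmental analysis.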

[7] = AUC (infinity) in Sprague-Dawley rat at 10 mg/kg, po; format: ADME, organism-based; design: time infinity, dose 10 mg/kg, route oral; details: plasma; how it was run: as §2
[8] = Oral bioavailability in Sprague-Dawley rat at 10 mg/kg; format: ADME, organism-based; details: in vivo; how it was run: as §3
[9] = Cmax in Sprague-Dawley rat at 5 mg/kg, iv; format: ADME, organism-based; design: dose 5 mg/kg, route intravenous; details: in vivo; how it was run: as §2
[10] = Cmax in Sprague-Dawley rat at 10 mg/kg, po; format: ADME, organism-based; design: dose 10 mg/kg, route oral; details: in vivo; how it was run: as §2
[11] = Tmax in Sprague-Dawley rat at 10 mg/kg, po; format: ADME, organism-based; design: dose 10 mg/kg, route oral; details: in vivo; how it was run: as §3
[12] = Clearance in Sprague-Dawley rat at 5 mg/kg, iv; format: ADME, organism-based; design: dose 5 mg/kg, route intravenous; details: in vivo; how it was run: as §2
[13] = Half life in Sprague-Dawley rat at 10 mg/kg, po; format: ADME, organism-based; design: dose 10 mg/kg, route oral; details: in vivo; how it was run: as §2
[14] = Permeability across human Caco-2 cell membrane at 10 uM after 2 hrs; format: ADME, cell-based
How it was run: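 Caco-2 monolayers grown 20 days in DMEM, used when TEER >800 Ω·cm2. Dosed at 10 μM final in HBSS pH 6.5 with 1% DMSO, apical-to-basolateral and basolateral-to-apical. Incubated 2 h at 37 °C, both compartments sampled, LC-MS/MS with five-point calibration. Papp = (dQ/dt)/(C0A).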

Ki (NADPH oxidase 4): 342 nM
SMILES: Cc1c2c(=O)n(Cc3ccc(F)cc3Cl)[nH]c2cc(=O)n1Cc1ccccn1

Ki (NADPH oxidase 4): 328 nM
SMILES: CC(=O)Nc1cccc(-n2[nH]c3cc(=O)n(C)c(C)c3c2=O)c1

Ki (NADPH oxidase 4): > 30000 nM
SMILES: Cc1c2c(=O)n(-c3nc4ccccc4s3)n(Cc3ccccn3)c2cc(=O)n1CC1CCOC1 (configuration not stated)

Ki (NADPH oxidase 4): 215 nM
microsomal CLint at 0.5 µM [1]: 49.3 µL/min/mg
SMILES: Cc1c2c(=O)n(-c3ccccc3Cl)[nH]c2cc(=O)n1C

Ki (NADPH oxidase 4): 218 nM
SMILES: Cc1c2c(=O)n(Cc3cc(Cl)ccc3Cl)[nH]c2cc(=O)n1Cc1ccccn1

Ki (NADPH oxidase 4): 515 nM
SMILES: Cc1c2c(=O)n(-c3ccccc3Cl)[nH]c2cc(=O)n1Cc1ccc(CN2CCN(C)CC2)cc1

Ki (NADPH oxidase 4): 65 nM
microsomal CLint at 0.5 µM [1]: 121 µL/min/mg
microsomal CLint at 0.5 µM [2]: 57.9 µL/min/mg
SMILES: COc1cccc(N2CCN(Cc3c4c(=O)n(-c5ccccc5Cl)[nH]c4cc(=O)n3C)CC2)c1

Ki (NADPH oxidase 4): 878 nM
SMILES: Cc1c2c(=O)n(-c3ccc(F)cc3)[nH]c2cc(=O)n1Cc1ccccc1

Ki (NADPH oxidase 4): 172 nM
SMILES: CN(Cc1c2c(=O)n(-c3ccccc3Cl)[nH]c2cc(=O)n1CCc1ccccn1)c1ccccc1

Ki (NADPH oxidase 4): > 30000 nM
SMILES: Cc1c2c(=O)n(-c3ccccc3)n(Cc3ccccc3Cl)c2cc(=O)n1CCCN1CCCC1=O

Ki (NADPH oxidase 4): 1950 nM
SMILES: Cc1c2c(=O)n(-c3nc(-c4ccccc4)cs3)[nH]c2cc(=O)n1C

Ki (NADPH oxidase 4): 259 nM
SMILES: Cc1c2c(=O)n(-c3ccccc3Cl)[nH]c2cc(=O)n1Cc1ccc(S(N)(=O)=O)cc1

Ki (NADPH oxidase 4): 1420 nM
SMILES: Cc1c2c(=O)n(-c3ccc(S(=O)(=O)N4CCN(C)CC4)cn3)[nH]c2cc(=O)n1C

Ki (NADPH oxidase 4): 3060 nM
SMILES: Cc1c2c(=O)n(-c3ccc(OCc4ccccc4)cc3)[nH]c2cc(=O)n1C

Ki (NADPH oxidase 4): 428 nM
SMILES: Cc1c2c(=O)n(-c3ccccc3Cl)[nH]c2cc(=O)n1CCCC(=O)N1CCN(C)CC1

Ki (NADPH oxidase 4): 9490 nM
SMILES: Cc1c2c(=O)n(-c3ccccc3)[nH]c2cc(=O)n1Cc1ccco1

half-life [3]: 3.3 h
AUC(0-inf) [4]: 3130 ng·h/mL
CL/F [5]: 73.2 mL/min/kg
Vd [6]: 1.49 L/kg
Ki (NADPH oxidase 4): 114 nM
AUC(0-inf) [7]: 2430 ng·h/mL
microsomal CLint at 0.5 µM [1]: 62.3 µL/min/mg
microsomal CLint at 0.5 µM [2]: 45.4 µL/min/mg
bioavailability [8]: 39%
Cmax [9]: 6190 ng/mL
Cmax [10]: 2830 ng/mL
Tmax [11]: 0.33 h
clearance [12]: 26.8 mL/min/kg
half-life [13]: 1.13 h
Papp at 2 h, 10 µM [14]: 7.3 ×10⁻⁶ cm/s
SMILES: O=c1c2c(CN3CCCC3)n(CCc3ccccn3)c(=O)cc2[nH]n1-c1ccc(F)cc1Cl

AUC(0-inf) [4]: 822 ng·h/mL
CL/F [5]: 1610 mL/min/kg
Vd [6]: 2.95 L/kg
Ki (NADPH oxidase 4): 153 nM
AUC(0-inf) [7]: 109 ng·h/mL
microsomal CLint at 0.5 µM [1]: 45.3 µL/min/mg
microsomal CLint at 0.5 µM [2]: 45.1 µL/min/mg
bioavailability [8]: 6%
Cmax [9]: 4640 ng/mL
Cmax [10]: 132 ng/mL
Tmax [11]: 0.25 h
clearance [12]: 109 mL/min/kg
half-life [13]: 2.35 h
Papp at 2 h, 10 µM [14]: 1.4 ×10⁻⁶ cm/s
SMILES: COCCn1c(COc2ccc(F)cc2)c2c(=O)n(CCN3CCOCC3)[nH]c2cc1=O

half-life [3]: 3.14 h
AUC(0-inf) [4]: 15400 ng·h/mL
CL/F [5]: 20 mL/min/kg
Vd [6]: 0.35 L/kg
Ki (NADPH oxidase 4): 95 nM
AUC(0-inf) [7]: 8930 ng·h/mL
microsomal CLint at 0.5 µM [1]: 49.5 µL/min/mg
microsomal CLint at 0.5 µM [2]: 32.4 µL/min/mg
bioavailability [8]: 29%
Cmax [9]: 36800 ng/mL
Cmax [10]: 6080 ng/mL
Tmax [11]: 0.25 h
clearance [12]: 5.5 mL/min/kg
half-life [13]: 2.38 h
Papp at 2 h, 10 µM [14]: 78.6 ×10⁻⁶ cm/s
SMILES: O=c1c2c(COCc3ccccc3)n(Cc3cnccn3)c(=O)cc2[nH]n1-c1ccccc1Cl

Ki (NADPH oxidase 4): 326 nM
SMILES: Cc1c2c(=O)n(CCOc3ccc(Cl)cc3)[nH]c2cc(=O)n1Cc1ccccn1

Ki (NADPH oxidase 4): 334 nM
SMILES: Cc1c2c(=O)n(CCc3ccccc3)[nH]c2cc(=O)n1Cc1ccccn1

Ki (NADPH oxidase 4): 308 nM
SMILES: Cc1c2c(=O)n(-c3ccccc3F)[nH]c2cc(=O)n1C

Ki (NADPH oxidase 4): 5230 nM
SMILES: Cc1c2c(=O)n(-c3ccccc3)[nH]c2cc(=O)n1CCc1ccccc1

Ki (NADPH oxidase 4): 293 nM
SMILES: Cc1c2c(=O)n(-c3cccc(C#N)c3)[nH]c2cc(=O)n1C

Ki (NADPH oxidase 4): 1210 nM
SMILES: Cc1c2c(=O)n(-c3nc4ccccc4s3)[nH]c2cc(=O)n1N1CCOCC1

Ki (NADPH oxidase 4): 240 nM
SMILES: CC(=O)n1c2cc(=O)n(Cc3cccnc3)c(C)c2c(=O)n1-c1ccccc1Cl

Ki (NADPH oxidase 4): 259 nM
SMILES: Cc1c2c(=O)n(Cc3ccc(Cl)cc3)[nH]c2cc(=O)n1Cc1ccccn1

Ki (NADPH oxidase 4): 2180 nM
SMILES: Cc1c2c(=O)n(C)[nH]c2cc(=O)n1C
